# Active and inactive are the calls of the source. No cut-off for these calls is given here.
# Columns and labels:
# [1] = biological target: T1, Signal transducer and activator of transcription 3 (Homo sapiens, UniProt P40763); test: Displacement of 5'-FAM-GpYLPQTV-NH2 from His-tagged STAT3-SH2 domain (127 to 722 residues) (unknown origin) assessed as binding rate at 50 uM […] by fluorescence polarization assay; settings: time 90.0 min
# [2] = biological target: Platelet-derived growth factor receptor beta (Homo sapiens) (UniProt P09619); test: Inhibition of PDGFRbeta (unknown origin) at 1 uM by ELISA
# [3] = biological target: T1, Signal transducer and activator of transcription 3; test: Displacement of 5'-FAM-GpYLPQTV-NH2 from His-tagged STAT3-SH2 domain (127 to 722 residues) (unknown origin) assessed as binding rate at 20 uM […] by fluorescence polarization assay; settings: time 90.0 min
# [4] = biological target: T1, Signal transducer and activator of transcription 3; test: Inhibition of STAT3 phosphorylation at Ser727 residue in human MDA-MB-468 cells measured after 24 hrs by Western blot analysis; format: cell-based; settings: dose 1.25-5 µM
# In short: (§1)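 Cells were treated for 24 h, then lysed in hot 2% SDS with boiling, and protein was quantified by BCA. Lysates were run on SDS-PAGE, transferred to nitrocellulose and blocked with 3% milk in TBST. Membranes were probed overnight at 4 °C with 1:1000 antibodies to pSTAT3 Tyr705, pSTAT3 Ser727, STAT3, c-Myc, MCL-1, β-actin and GAPDH. Detection used HRP secondaries and ECL.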
# [5] = biological target: T1, Signal transducer and activator of transcription 3; test: Inhibition of STAT3 phosphorylation at Tyr705 residue in human MDA-MB-468 cells measured after 24 hrs by Western blot analysis; format: cell-based; settings: dose 1.25-5 µM; in short: as §1
# [6] = biological target: T1, Signal transducer and activator of transcription 3; test: Inhibition of STAT3 in human HEL cells expressing JAK2 V617F mutant cells assessed as downregulation of c-Myc protein expression at 1.25 to 5 uM incubated for 24 hrs by western blot analysis; format: cell-based; settings: dose 1.25-5 µM; in short: as §1
# [7] = biological target: Receptor tyrosine-protein kinase erbB-2 (Homo sapiens) (UniProt P04626); test: Inhibition of ERBB2 (unknown origin) at 1 uM by ELISA
# Receptor tyrosine-protein kinase erbB-2 (Homo sapiens), sequence (P04626 whole entry): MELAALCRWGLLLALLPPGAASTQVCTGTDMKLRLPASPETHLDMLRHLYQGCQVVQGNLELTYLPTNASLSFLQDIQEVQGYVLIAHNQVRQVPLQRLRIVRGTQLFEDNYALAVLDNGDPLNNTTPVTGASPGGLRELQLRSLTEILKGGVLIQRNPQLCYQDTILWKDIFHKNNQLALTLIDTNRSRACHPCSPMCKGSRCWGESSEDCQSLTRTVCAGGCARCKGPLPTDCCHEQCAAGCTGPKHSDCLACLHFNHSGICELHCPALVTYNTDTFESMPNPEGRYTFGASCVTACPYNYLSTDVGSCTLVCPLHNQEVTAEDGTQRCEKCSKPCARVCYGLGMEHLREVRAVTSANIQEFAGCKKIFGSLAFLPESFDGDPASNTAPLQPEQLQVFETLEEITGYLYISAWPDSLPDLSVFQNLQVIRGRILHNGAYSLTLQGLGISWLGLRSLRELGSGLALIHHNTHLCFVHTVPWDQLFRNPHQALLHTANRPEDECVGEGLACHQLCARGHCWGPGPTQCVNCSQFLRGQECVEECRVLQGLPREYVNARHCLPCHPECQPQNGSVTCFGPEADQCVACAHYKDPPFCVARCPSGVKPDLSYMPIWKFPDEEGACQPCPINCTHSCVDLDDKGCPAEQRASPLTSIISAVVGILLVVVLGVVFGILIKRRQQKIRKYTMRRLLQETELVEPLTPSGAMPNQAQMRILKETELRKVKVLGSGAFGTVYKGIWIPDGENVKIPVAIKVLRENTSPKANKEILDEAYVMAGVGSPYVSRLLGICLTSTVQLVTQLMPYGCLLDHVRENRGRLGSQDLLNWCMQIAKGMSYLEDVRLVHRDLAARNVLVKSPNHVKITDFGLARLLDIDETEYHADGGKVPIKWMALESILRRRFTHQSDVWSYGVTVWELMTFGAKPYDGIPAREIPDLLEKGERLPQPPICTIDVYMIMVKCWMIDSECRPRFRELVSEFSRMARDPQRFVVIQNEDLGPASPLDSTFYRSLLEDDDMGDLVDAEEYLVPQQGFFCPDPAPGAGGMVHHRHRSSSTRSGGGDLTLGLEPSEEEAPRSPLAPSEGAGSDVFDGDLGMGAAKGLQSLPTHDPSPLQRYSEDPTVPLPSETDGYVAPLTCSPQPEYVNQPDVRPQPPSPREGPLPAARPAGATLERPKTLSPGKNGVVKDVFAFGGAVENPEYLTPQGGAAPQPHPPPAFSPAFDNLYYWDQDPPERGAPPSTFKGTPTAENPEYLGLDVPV
# HEL [8] = test: Induction of cell cycle arrest in human HEL cells expressing JAK2 V617F mutant cells assessed as decrease in accumulation at G1 phase after 48 hrs by PI/RNase staining based flow cytometry; format: functional; settings: dose 1.25-5 µM
# In short: (§2)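 Cells were seeded overnight, then exposed to DMSO or increasing compound concentrations for 48 h. They were fixed in ice-cold 80% ethanol overnight, stained with PI containing RNase for 30 min at 37 °C, and analysed by flow cytometry.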
# HEL [9] = test: Induction of apoptosis in human HEL cells expressing JAK2 V617F mutant cells at 1.25 to 5 uM measured after 48 hrs by AnnexinV-FITC/PI staining based flow cytometry analysis; format: functional, cell-based; settings: dose 1.25-5 µM
# In short: (§3)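 Cells were seeded overnight, then exposed to DMSO or compound for 48 h. They were washed twice in PBS and resuspended in binding buffer with Annexin V-FITC and propidium iodide. After 15 min at room temperature in the dark, cells were analysed by flow cytometry; data are representative of three independent experiments.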
# HEL [10] = test: Antiproliferative activity against human HEL cells harboring JAK2 V617F mutant assessed as inhibition of cell growth incubated for 72 hrs by MTT assay; format: functional, cell-based
# In short: (§4)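 MTT proliferation assay; MDA-MB-468 grown in DMEM/F-12 and HEL in high-glucose DMEM, each with 10% FBS and penicillin/streptomycin, at 37 °C under 5% CO₂. IC50 given as mean ± SD of at least three independent experiments.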
# MDA-MB-468 [11] = test: Effect on STAT3 expression in human MDA-MB-468 cells at 1.25 to 5 uM measured after 24 hrs by Western blot analysis; format: functional, cell-based; settings: dose 1.25-5 µM; in short: as §1
# [12] = biological target: T1, Signal transducer and activator of transcription 3; test: Inhibition of STAT3 in human MDA-MB-468 cells assessed as downregulation of c-Myc protein expression at 1.25 to 5 uM incubated for 24 hrs by western blot analysis; format: cell-based; settings: dose 1.25-5 µM; in short: as §1
# [13] = biological target: Insulin-like growth factor 1 receptor (Homo sapiens) (UniProt P08069); test: Inhibition of IGF1R (unknown origin) at 1 uM by ELISA
# Insulin-like growth factor 1 receptor (Homo sapiens), sequence (P08069 31-736 limits assumed): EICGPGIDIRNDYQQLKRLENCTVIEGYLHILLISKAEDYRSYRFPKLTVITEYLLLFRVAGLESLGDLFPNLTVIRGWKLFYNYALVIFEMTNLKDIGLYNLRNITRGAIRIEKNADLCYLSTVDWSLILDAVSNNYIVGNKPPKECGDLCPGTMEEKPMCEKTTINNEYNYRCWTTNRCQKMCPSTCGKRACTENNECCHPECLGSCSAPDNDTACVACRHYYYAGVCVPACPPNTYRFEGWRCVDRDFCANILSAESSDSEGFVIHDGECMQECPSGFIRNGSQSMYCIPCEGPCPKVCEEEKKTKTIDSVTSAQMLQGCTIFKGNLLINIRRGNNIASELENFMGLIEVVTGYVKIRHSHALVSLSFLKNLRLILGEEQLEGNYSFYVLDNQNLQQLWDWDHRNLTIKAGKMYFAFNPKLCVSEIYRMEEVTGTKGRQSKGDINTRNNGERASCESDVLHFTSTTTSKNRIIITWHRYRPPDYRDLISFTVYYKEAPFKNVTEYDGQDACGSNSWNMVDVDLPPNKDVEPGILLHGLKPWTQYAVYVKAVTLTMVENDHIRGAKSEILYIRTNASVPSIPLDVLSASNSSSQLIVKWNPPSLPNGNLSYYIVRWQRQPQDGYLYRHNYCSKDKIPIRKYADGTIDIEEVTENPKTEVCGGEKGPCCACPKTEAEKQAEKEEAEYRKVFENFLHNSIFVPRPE
# Insulin-like growth factor 1 receptor (Homo sapiens), sequence (P08069 741-1367 limits assumed): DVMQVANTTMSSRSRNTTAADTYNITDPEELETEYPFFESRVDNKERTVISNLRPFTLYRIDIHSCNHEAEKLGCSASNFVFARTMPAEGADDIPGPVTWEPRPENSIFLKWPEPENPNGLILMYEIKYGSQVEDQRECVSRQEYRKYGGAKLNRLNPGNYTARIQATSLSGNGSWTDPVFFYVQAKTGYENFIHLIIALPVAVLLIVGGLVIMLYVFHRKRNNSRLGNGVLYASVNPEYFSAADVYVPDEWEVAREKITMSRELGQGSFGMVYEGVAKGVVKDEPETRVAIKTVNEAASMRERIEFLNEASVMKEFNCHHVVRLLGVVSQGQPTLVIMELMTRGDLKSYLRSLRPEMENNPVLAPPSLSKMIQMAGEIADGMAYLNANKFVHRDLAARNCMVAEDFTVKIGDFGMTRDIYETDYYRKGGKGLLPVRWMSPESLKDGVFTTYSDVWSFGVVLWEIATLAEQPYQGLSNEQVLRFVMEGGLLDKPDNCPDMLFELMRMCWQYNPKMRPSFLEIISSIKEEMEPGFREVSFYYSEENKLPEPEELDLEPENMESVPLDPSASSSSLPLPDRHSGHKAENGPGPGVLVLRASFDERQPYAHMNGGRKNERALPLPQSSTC
# [14] = biological target: T1, Signal transducer and activator of transcription 3; test: Inhibition of STAT3 in human HEL cells expressing JAK2 V617F mutant cells assessed as downregulation of MCL-1 protein expression at 1.25 to 5 uM incubated for 24 hrs by western blot analysis; format: cell-based; settings: dose 1.25-5 µM; in short: as §1
# MDA-MB-453 = test: Antiproliferative activity against human MDA-MB-453 cells expressing low levels of STAT3 assessed as inhibition of cell growth incubated for 72 hrs by MTT assay; format: functional, cell-based; settings: MDA-MB-453, 72 h
# In short: (§5)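 MTT proliferation assay on MCF-7 and MDA-MB-453 cells; IC50 given as mean ± SD of at least two independent experiments.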
# [15] = biological target: Vascular endothelial growth factor receptor 1 (Homo sapiens) (UniProt P17948); test: Inhibition of VEGFR1 (unknown origin) at 1 uM by ELISA
# Vascular endothelial growth factor receptor 1 (Homo sapiens), sequence (P17948 whole entry): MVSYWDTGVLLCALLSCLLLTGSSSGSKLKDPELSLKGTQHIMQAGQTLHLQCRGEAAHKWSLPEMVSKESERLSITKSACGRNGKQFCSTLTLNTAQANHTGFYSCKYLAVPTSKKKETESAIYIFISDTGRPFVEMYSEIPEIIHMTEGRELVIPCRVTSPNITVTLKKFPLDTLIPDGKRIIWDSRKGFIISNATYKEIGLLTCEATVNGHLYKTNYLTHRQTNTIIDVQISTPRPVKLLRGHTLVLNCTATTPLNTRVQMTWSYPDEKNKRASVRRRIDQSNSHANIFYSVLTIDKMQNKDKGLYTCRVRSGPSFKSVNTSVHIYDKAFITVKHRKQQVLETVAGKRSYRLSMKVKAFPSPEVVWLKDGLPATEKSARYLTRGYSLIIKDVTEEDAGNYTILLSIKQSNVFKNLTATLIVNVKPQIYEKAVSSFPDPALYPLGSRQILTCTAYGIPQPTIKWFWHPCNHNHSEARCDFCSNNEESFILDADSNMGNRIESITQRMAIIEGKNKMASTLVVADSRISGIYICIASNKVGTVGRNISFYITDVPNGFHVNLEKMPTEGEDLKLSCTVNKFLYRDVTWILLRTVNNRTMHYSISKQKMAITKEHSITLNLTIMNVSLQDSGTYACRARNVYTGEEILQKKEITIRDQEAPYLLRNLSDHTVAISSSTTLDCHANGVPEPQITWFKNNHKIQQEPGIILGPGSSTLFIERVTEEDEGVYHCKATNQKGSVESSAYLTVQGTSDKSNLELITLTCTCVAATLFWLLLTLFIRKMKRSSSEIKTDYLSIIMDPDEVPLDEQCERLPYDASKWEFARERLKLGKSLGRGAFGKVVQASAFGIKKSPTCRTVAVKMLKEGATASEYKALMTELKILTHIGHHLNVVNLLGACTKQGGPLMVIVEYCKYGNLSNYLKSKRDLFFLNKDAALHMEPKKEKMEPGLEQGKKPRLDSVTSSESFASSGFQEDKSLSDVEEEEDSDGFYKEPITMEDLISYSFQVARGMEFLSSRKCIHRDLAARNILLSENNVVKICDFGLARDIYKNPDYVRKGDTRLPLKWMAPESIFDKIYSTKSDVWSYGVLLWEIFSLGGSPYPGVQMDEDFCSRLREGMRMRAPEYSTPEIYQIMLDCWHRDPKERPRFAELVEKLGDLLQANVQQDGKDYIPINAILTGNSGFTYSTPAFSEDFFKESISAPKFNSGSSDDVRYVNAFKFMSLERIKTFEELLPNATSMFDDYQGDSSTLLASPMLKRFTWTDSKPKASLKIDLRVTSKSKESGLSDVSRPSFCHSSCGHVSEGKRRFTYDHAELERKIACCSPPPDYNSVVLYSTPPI
# MDA-MB-468 [16] = test: Antiproliferative activity against human MDA-MB-468 cells overexpressing STAT3 assessed as inhibition of cell growth incubated for 72 hrs by MTT assay; format: functional, cell-based; settings: MDA-MB-468, 72 h; in short: as §4
# [17] = biological target: T1, Signal transducer and activator of transcription 3; test: Inhibition of IL-6 induced STAT3 transcriptional activity in human HepG2 cells incubated for 1 hr followed by stimulation with IL-6 for 5.5 hrs by luciferase reporter gene assay; format: cell-based
# In short: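 STAT3-dependent luciferase reporter assay in HepG2 cells with IL-6 stimulation; IC50 given as mean ± SD of at least three independent experiments.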
# [18] = biological target: T1, Signal transducer and activator of transcription 3; test: Inhibition of STAT3 phosphorylation at Ser727 residue in human HEL cells expressing JAK2 V617F mutant measured after 24 hrs by Western blot analysis; format: cell-based; settings: dose 1.25-5 µM; in short: as §1
# [19] = biological target: T1, Signal transducer and activator of transcription 3; test: Inhibition of STAT3 in human MDA-MB-468 cells assessed as downregulation of MCL-1 protein expression at 1.25 to 5 uM incubated for 24 hrs by western blot analysis; format: cell-based; settings: dose 1.25-5 µM; in short: as §1
# HEL [20] = test: Induction of cell cycle arrest in human HEL cells expressing JAK2 V617F mutant cells assessed as increase in accumulation at G2/M phase after 48 hrs by PI/RNase staining based flow cytometry; format: functional; settings: dose 1.25-5 µM; in short: as §2
# MDA-MB-468 [21] = test: Induction of cell cycle arrest in human MDA-MB-468 cells assessed as decrease in accumulation at G1 phase after 48 hrs by PI/RNase staining based flow cytometry; format: functional; settings: dose 1.25-5 µM; in short: as §2
# MDA-MB-468 [22] = test: Induction of apoptosis in human MDA-MB-468 cells at 1.25 to 5 uM measured after 48 hrs by AnnexinV-FITC/PI staining based flow cytometry analysis; format: functional, cell-based; settings: dose 1.25-5 µM; in short: as §3
# HEL [23] = test: Effect on STAT3 expression in human HEL cells expressing JAK2 V617F mutant at 1.25 to 5 uM measured after 24 hrs by Western blot analysis; format: functional, cell-based; settings: dose 1.25-5 µM; in short: as §1
# [24] = biological target: T1, Signal transducer and activator of transcription 3; test: Inhibition of STAT3 phosphorylation at Tyr705 residue in human HEL cells expressing JAK2 V617F mutant measured after 24 hrs by Western blot analysis; format: cell-based; settings: dose 1.25-5 µM; in short: as §1
# MDA-MB-468 [25] = test: Induction of cell cycle arrest in human MDA-MB-468 cells assessed as increase in accumulation at G2/M phase after 48 hrs by PI/RNase staining based flow cytometry; format: functional; settings: dose 1.25-5 µM; in short: as §2
# MCF7 = test: Antiproliferative activity against human MCF7 cells expressing low levels of STAT3 assessed as inhibition of cell growth incubated for 72 hrs by MTT assay; format: functional, cell-based; settings: MCF7, 72 h; in short: as §5
# [26] = biological target: Receptor tyrosine-protein kinase erbB-4 (Homo sapiens) (UniProt Q15303); test: Inhibition of ERBB4 (unknown origin) at 1 uM by ELISA
# [27] = biological target: T1, Signal transducer and activator of transcription 3; test: Displacement of 5'-FAM-GpYLPQTV-NH2 from His-tagged STAT3-SH2 domain (127 to 722 residues) (unknown origin) assessed as binding rate at 100 uM […] by fluorescence polarization assay; settings: time 90.0 min
# [28] = biological target: T1, Signal transducer and activator of transcription 3; test: Binding affinity to His-tagged STAT3-SH2 domain (127 to 722 residues) (unknown origin) by surface plasmon resonance analysis
# In short: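 SPR on a Biacore T200 with STAT3 SH2 domain. Analytes were run as concentration series, and KD was taken as the equilibrium constant.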
# T1 sequence (P40763 whole entry, the tested form may be a part): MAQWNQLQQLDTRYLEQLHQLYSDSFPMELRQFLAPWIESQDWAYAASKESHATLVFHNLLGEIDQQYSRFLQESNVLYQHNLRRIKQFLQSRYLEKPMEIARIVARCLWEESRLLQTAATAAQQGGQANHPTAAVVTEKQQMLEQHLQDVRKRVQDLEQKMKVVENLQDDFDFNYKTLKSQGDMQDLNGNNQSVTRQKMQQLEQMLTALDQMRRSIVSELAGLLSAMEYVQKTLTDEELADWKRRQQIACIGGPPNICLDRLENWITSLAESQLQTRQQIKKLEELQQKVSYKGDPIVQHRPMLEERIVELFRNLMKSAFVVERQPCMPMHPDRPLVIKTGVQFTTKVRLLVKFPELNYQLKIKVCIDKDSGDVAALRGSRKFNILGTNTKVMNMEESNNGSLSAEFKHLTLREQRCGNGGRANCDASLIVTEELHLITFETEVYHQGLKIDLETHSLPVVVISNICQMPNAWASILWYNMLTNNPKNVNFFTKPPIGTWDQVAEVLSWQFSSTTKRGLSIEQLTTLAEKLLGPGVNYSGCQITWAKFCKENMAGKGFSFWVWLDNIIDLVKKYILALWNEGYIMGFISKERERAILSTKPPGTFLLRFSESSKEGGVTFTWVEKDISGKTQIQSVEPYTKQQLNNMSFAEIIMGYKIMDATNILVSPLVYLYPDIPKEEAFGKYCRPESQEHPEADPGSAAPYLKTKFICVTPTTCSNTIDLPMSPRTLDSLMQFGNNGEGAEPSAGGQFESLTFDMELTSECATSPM
Activity [1],inhibition [2],Activity [3],inhibition [4],inhibition [5],inhibition [6],inhibition [7],inhibition [12],inhibition [13],inhibition [14],IC50 (MDA-MB-453),inhibition [15],IC50 (MDA-MB-468 [16]),IC50 [17],inhibition [18],inhibition [19],Compound,Activity (HEL [8]),Activity (HEL [9]),IC50 (HEL [10]),Activity (MDA-MB-468 [11]),also measured
< 10%,0%,< 10%,Dose-Dependent Effect,Dose-Dependent Effect,Active,9.6%,Active,0%,Active,> 20000 nM,0%,250 nM,67 nM,Dose-Dependent Effect,Active,CCCC(C)Oc1ccc(C(=O)Nc2ccc3nc(SCC(=O)N[C@@H](C)c4ccc(OC)cc4)sc3c2)c(OC)c1C (stereo not given in full),Dose-Dependent Effect,Active,1110 nM,inactive,Activity (HEL [20]): Dose-Dependent Effect; Activity (MDA-MB-468 [21]): Dose-Dependent Effect; Activity (MDA-MB-468 [22]): Active; Activity (HEL [23]): inactive; inhibition [24]: Dose-Dependent Effect; Activity (MDA-MB-468 [25]): Dose-Dependent Effect; IC50 (MCF7): > 20000 nM; inhibition [26]: 0%; Activity [27]: < 10%; Kd [28]: 53 nM
< 10%,0%,< 10%,Dose-Dependent Effect,Dose-Dependent Effect,Active,5.2%,Active,0%,Active,> 20000 nM,0%,1040 nM,160 nM,Dose-Dependent Effect,Active,CCCC(C)Oc1ccc(C(=O)Nc2ccc3nc(SCC(=O)N[C@@H](C)c4ccccc4)sc3c2)c(OC)c1C (stereo not given in full),Dose-Dependent Effect,Active,2410 nM,inactive,Activity (HEL [20]): Dose-Dependent Effect; Activity (MDA-MB-468 [21]): Dose-Dependent Effect; Activity (MDA-MB-468 [22]): Active; Activity (HEL [23]): inactive; inhibition [24]: Dose-Dependent Effect; Activity (MDA-MB-468 [25]): Dose-Dependent Effect; IC50 (MCF7): > 20000 nM; inhibition [26]: 0%; Activity [27]: < 10%; Kd [28]: 62.6 nM

# — ChEMBL document CHEMBL4813976, “Rational drug design of benzothiazole-based derivatives as potent signal transducer and activator of transcription 3 (STAT3) signaling pathway inhibitors” (Eur J Med Chem, 2021)
